In the library only some 1.1% were active in any assay of this set; here they are far more common.
Diaph act CS = diaphorase activation or chemical reduction counter-screen; 0.005% of 190,000 active; Diaphorase/resazurin coupled assay, resorufin fluorescence, 16 min; active compounds read high; 1 = vehicle wells, 0 = NADH-free wells; AID 1229; activation factor at 20 µM;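 active = diaphorase activity raised at least twofold by the compound at 20 µM; inactive = activation factor below 2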
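Assay system: Purified diaphorase enzyme from Clostridium kluyveri | Amount: Enzyme 0.07 U/mL final | Dosing: Compound 20 µM once, DMSO 1% | Timing: 16 min reaction at room temperature | Detection: Fluorescence, excitation 544 nm and emission 590 nm | Evaluation: Higher resorufin formation from activation or reduction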
Redox H2O2 prof = compounds producing H2O2 with reducing agent – biochemical, NIH compound library profiling, artefact control for MLSCN library redox annotation, primary screen. activation, % at 10 µM. AID 878. DTT-dependent redox cycling H2O2, phenol red/HRP absorbance; 100% = 100 µM peroxide control, 0% = buffer. 0.03% of 200,000 active;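 active = activation of at least 50% relative to the plate's high and low controls in the primary single-dose screen; inactive = activation below 50%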;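 also: compound incubated with DTT at 0.8 mM final as the reducing agent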
G6PDH counter = L. mesenteroides G6PDH inhibition counter-screen | inhibition, % at 5 µM | 0.12% of 200,000 active | Purified L. mesenteroides G6PDH, diaphorase/resazurin coupled fluorescence, 45 min | AID 1020; in the data active = inhibition above about 50%
Diaph inh CS = counter-screen for diaphorase-based assays: diaphorase inhibitors and chemical oxidizers; 0.69% of 190,000 active; diaphorase resazurin-to-resorufin fluorescence, NADH, 16 min; bacterial (C. kluyveri) enzyme, not human; AID 1217; inhibition, % at 20 µM;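 active = primary screen inhibition at 20 µM above a set limit, cut at about 50% in these data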
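Detection: fluorescence of resorufin formed from resazurin, Ex 544/Em 590 nm; test system: Clostridium kluyveri diaphorase enzyme; amount: 0.14 U/mL diaphorase, enzyme working solution; times: 16-min room-temperature incubation before reading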
PMI act = increases human mannose-6-phosphate isomerase activity | 0.005% of 190,000 active | activation factor at 20 µM | P34949 | purified human PMI, coupled resazurin fluorescence, 20 min; active compounds read high; 1 = vehicle control, 0 substrate-free wells | AID 1214;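 active = activation factor of 2 or more at 20 µM, relative to plate controls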
Target sequence (P34949 whole entry, looked up): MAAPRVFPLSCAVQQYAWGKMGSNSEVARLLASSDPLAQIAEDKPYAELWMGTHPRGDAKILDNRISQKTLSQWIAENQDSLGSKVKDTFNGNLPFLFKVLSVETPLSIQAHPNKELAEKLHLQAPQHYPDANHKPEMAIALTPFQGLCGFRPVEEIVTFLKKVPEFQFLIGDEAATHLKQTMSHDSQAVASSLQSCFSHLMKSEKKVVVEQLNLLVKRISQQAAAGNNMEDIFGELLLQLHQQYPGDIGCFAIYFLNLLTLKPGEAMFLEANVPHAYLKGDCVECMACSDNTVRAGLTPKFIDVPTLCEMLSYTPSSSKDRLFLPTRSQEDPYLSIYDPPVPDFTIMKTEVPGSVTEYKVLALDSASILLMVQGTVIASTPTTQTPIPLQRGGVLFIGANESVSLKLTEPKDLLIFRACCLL
PMI act satM6P = increases human PMI activity with near-saturating mannose 6-phosphate. P34949. coupled PMI enzyme assay, resazurin fluorescence, 20 min; active compounds read high; 1 = untreated enzyme, 0 = substrate-free blank. activation factor at 20 µM. 0.34% of 190,000 active. AID 1216;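 active = activation factor of 2 or more at 20 µM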
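Material: human phosphomannose isomerase with PGI, G6PDH, diaphorase coupling enzymes; amount: PMI at 15 ng/mL final; also added: Mannose-6-phosphate 1.0 mM (near-saturating) plus 0.22 mM NADP+; incubation: enzyme reaction with compound 20 min at room temperature; signal: resorufin fluorescence (Ex 544/Em 590 nm) from resazurin via diaphorase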
Each line names hits and unclear results; the compound was inactive in the other large screens.

Cc1cc(=O)n2cccc(O)c2n1	G6PDH counter 56, Diaph inh CS 63
Cc1nnc(C)n1N	none
CC(C)(C)NC(=O)C(c1c[nH]c2ccccc12)N(C(=O)Cn1nnc(-c2ccc(F)cc2)n1)c1cccc(O)c1 (stereo unspecified)	none
COc1ccc(-c2cc(C(=O)c3c(N)n(C)c(=O)n(C)c3=O)c3ccccc3n2)cc1OC	none
CC(=O)c1ccc(N2CCN(C(=O)Nc3cccc(F)c3)CC2)cc1	none
CCOc1ccccc1NC(=O)c1cc(SC)ccc1Cl	none
COC(=O)Nc1cccn(Cc2c(Cl)cccc2Cl)c1=O	Diaph inh CS 51.1
Cc1oc(-c2ccc(F)cc2)cc1-c1nn2c(-c3ccco3)nnc2s1	none (no result: Diaph act CS, G6PDH counter, Diaph inh CS, PMI act, PMI act satM6P)
C/C(=N/Nc1ccc(F)cc1)c1ccc(Cl)s1	PMI act satM6P 2.3
CCOC(=O)COc1ccccc1/C=C\[N+](=O)[O-]	none
c1ccc(CN2CCN(C(c3ccccc3)c3nnnn3Cc3ccccc3)CC2)cc1 (stereo unspecified)	none
CCn1c(C)nc2cc(C(=O)NNC(=S)NC(=O)c3ccccc3)ccc21	Diaph inh CS 55
Oc1ccc(-c2csc(-c3ccccc3)n2)cc1O	Diaph inh CS 71
C/C(=N\NC(=O)OC(C)(C)C)c1ccccc1Br	none
Cc1cc2cc(CCNC(=O)C(=O)c3c[nH]c4ccccc34)c(=O)[nH]c2cc1C	Diaph inh CS 70.0
O=C(Cc1ccccc1)NC(Nc1cccc2ccccc12)C(Cl)(Cl)Cl (stereo unspecified)	Diaph inh CS 69
Fc1ccc(N/N=C/c2ccc(N3CCOCC3)cc2)c(F)c1	PMI act satM6P 2.2
Cc1cc(-c2n[nH]c(=S)n2/N=C/c2cc([N+](=O)[O-])ccc2Cl)n[nH]1	Diaph inh CS 50.4
CNc1ccc(Br)cc(C(=O)/C=C/c2cccc(OC)c2)c1=O	Diaph inh CS 50
CCOc1ccc(-n2ccnc2SCC(=O)Nc2cc(C)on2)cc1	none
Cc1nn(C)c(C)c1C1Nc2ccccc2C(=O)N1O (stereo unspecified)	PMI act satM6P 2
COc1ccc(C(=O)NC(=S)NNC(=O)CNC(=O)C2CCCCC2)cc1	Diaph inh CS 59
COC(=O)c1c(NC(=O)CSc2nc3ccccc3c(=O)n2Cc2ccco2)sc(C)c1C	none
Cc1nc(C/C(=N\N)c2ccc(O)cc2O)cs1	PMI act satM6P 2.3
O=C(CCl)Nc1cccc(Oc2ccccc2)c1	none
C[C@](N)(Cc1ccc(O)c(O)c1)C(=O)O	none
CCCCOc1cccc(C2(C(=O)O)CCCC2)c1	none
Cc1ccc(N(CC(=O)N=Nc2c(O)[nH]c3ccccc23)S(C)(=O)=O)c(C)c1	none
OC(CNCCC(c1ccccc1)c1ccccc1)COc1ccccc1 (stereo unspecified)	none
CC(/C=N/n1c(-c2cc(C)[nH]n2)n[nH]c1=S)=C\c1ccccc1	Diaph inh CS 50.7
O=[N+]([O-])c1c(NCCCO)cc(Sc2ccc(Cl)cc2)c2nonc12	Diaph inh CS 54
C/C(=N\Nc1ccc(F)cc1)c1ccncc1	PMI act satM6P 2.5
COCCn1c(CN2CCc3ccccc3C2)nc2c1c(=O)n(C)c(=O)n2C	none
CC(/C=N/NC(=O)c1cc(-c2cccnc2)nc2c1c(C)nn2-c1ccccc1)=C\c1ccccc1	none
Cc1cc2cc(CCNC(=O)c3ccc(C)c([N+](=O)[O-])c3)c(=O)[nH]c2cc1C	Diaph inh CS 71.7
CCOC(=O)N1CCN(C(=O)c2ccc3c(=O)n(-c4ccccc4F)c(=S)[nH]c3c2)CC1	Diaph inh CS 50
Brc1ccc(C2Nc3cccc4cccc(c34)N2)o1	Diaph inh CS 85
CCOC(=O)COc1cc([N+](=O)[O-])cc2cccnc12	none (no result: Diaph act CS, Diaph inh CS, PMI act, PMI act satM6P)
COC(=O)c1c(NC(=O)CSc2nnc(-c3ccco3)n2Cc2ccccc2)sc(C)c1C	Diaph inh CS 57
O=C(NNc1ccccc1)C(CCO)C(=O)NNc1ccccc1	PMI act satM6P 2.4
CCCCc1c(C)nc2ccc(Br)cc2c1SCCC#N	none
O=C(C/C=N\OCc1ccc([N+](=O)[O-])cc1)Nc1ccc(Br)cc1	none
CCOC(=O)c1c(C)n(-c2ccc(C)cc2)c2c(CC(C)=O)c(Br)c(OC)c(O)c12	none
Oc1cccc(/C=N/NC(=S)NCCN2CCOCC2)c1O	G6PDH counter 60, Diaph inh CS 66
c1csc(C2Nc3cccc4cccc(c34)N2)c1	Diaph inh CS 62
CCc1ccc(N2CC(C(=O)N/N=C/c3cc([N+](=O)[O-])ccc3O)CC2=O)cc1 (stereo unspecified)	Diaph inh CS 51
O=C(N/N=C/c1cc2c3c(c1O)CCCN3CCC2)c1ccccc1O	Diaph inh CS 63
Cc1cccn2c(=O)c3cc(C#N)c(=NC(=O)c4ccncc4)n(CCCOC(C)C)c3nc12	PMI act satM6P 2
Cc1cc(-c2n[nH]c(=S)n2/N=C/c2ccc(Cl)c([N+](=O)[O-])c2)n[nH]1	none
COc1ccc(-c2cc3nc(-c4ccccc4)cc(N4CCC(O)CC4)n3n2)cc1	Diaph inh CS 50
Cc1ccc(/C=C2\SC(=S)N(/N=C/c3cc([N+](=O)[O-])ccc3O)C2=O)o1	Diaph inh CS 62.9
O=C1SC(SCc2ccccc2)=N/C1=C\c1ccco1	none
O=C(COC(=O)c1cc[n+]([O-])cc1)NCc1ccccc1Cl	none
c1ccc(N/N=C(\Cc2ncc[nH]2)c2ccccc2)cc1	PMI act satM6P 2.3
CC/C(=N/Nc1ccccc1)c1cnnc(-c2ccccc2)n1	PMI act satM6P 2.9
OCC1(Cc2ccccc2)CCN(CCCC2CCCC2)CC1	none
CC(=O)NCCNS(=O)(=O)c1ccc(C)c([N+](=O)[O-])c1	none
O=[N+]([O-])c1c(NCCCO)cc(SCc2ccco2)c2nonc12	Diaph inh CS 66
CC(=O)OCCNc1cc(SCc2ccco2)c2nonc2c1[N+](=O)[O-]	Diaph inh CS 77
CC(C)(C)CC(C)(C)NC(=S)Nc1ccc2nc(-c3ccccn3)c(-c3ccccn3)nc2c1	none
